# Diaph act CS = counter-screen for diaphorase-based assays: diaphorase activators and chemical reducers | Diaphorase/resazurin coupled assay, resorufin fluorescence, 16 min; active compounds read high; 1 = vehicle wells, 0 = NADH-free wells | activation factor at 20 µM | actives 0.005% (n = 190,000) | AID 1229;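 active means diaphorase activity raised at least twofold by the compound at 20 µM; inactive means activation factor below 2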
#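 Material: bacterial diaphorase enzyme (C. kluyveri); amount: enzyme 0.07 U/mL final; reagent: NADH substrate 0.114 mM plus resazurin dye 0.1 mM, final; doses: single compound dose of 20 µM, 1% DMSO final; timing: 16 min enzyme reaction, ambient temperature; measured by: fluorescence of resorufin, 544 nm excitation, 590 nm emission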
# L major viab = reduces viability of Leishmania major promastigotes. actives 9% (n = 200,000). inhibition, % at 10 µM. resazurin fluorescence viability;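 further: promastigotes grown with compound for 44 hours at 28 °C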
# Diaph inh CS = diaphorase inhibition or chemical oxidation counter-screen | diaphorase resazurin-to-resorufin fluorescence, NADH, 16 min; bacterial (C. kluyveri) enzyme, not human | inhibition, % at 20 µM | actives 0.69% (n = 190,000);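 active means primary screen inhibition at 20 µM above a set limit, cut at about 50% in these data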;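 further: plate controls were DMSO with full reaction for no effect and wells lacking NADH for full effect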
#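 Test system: Clostridium kluyveri diaphorase enzyme / Quantity: diaphorase at 0.14 U/mL in enzyme working solution / Incubation: 16-min room-temperature incubation before reading / Benchmarks: NADH-free wells as positive control, DMSO-only neutral wells / Signal: resorufin fluorescence 544/590 nm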
# Redox H2O2 prof = compounds producing H2O2 with reducing agent – biochemical, NIH compound library profiling, artefact control for MLSCN library redox annotation, primary screen; DTT-dependent redox cycling H2O2, phenol red/HRP absorbance; 100% = 100 µM peroxide control, 0% = buffer; activation, % at 10 µM; actives 0.03% (n = 200,000);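 active means activation of at least 50% relative to the plate's high and low controls in the primary single-dose screen; inactive means activation below 50%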;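 further: compound incubated with DTT at 0.8 mM final as the reducing agent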
# PfG6PD inh = PfG6PD (Plasmodium falciparum) enzyme inhibition; PfGluPho enzyme, NADPH resazurin-diaphorase fluorescence; inhibition, % at 20 µM; actives 0.78% (n = 350,000);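 active means inhibition reaching at least a set limit at 20 µM in the primary screen, cut at about 59% in these data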;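 further: 0% = DMSO wells with substrate and 100% = DMSO wells lacking glucose-6-phosphate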
# G6PDH counter = counter-screen for G6PDH assay hits: L. mesenteroides G6PDH inhibition | Purified L. mesenteroides G6PDH, diaphorase/resazurin coupled fluorescence, 45 min | inhibition, % at 5 µM | actives 0.12% (n = 200,000) | AID 1020
# * marks the source's active call; other numbers are inactive results; x = no result given. Only a selection was taken, and hits are over-represented in it overall. Unless noted, no stated cut-off is given here; in the data, active means inhibition above about 50%; inactive means the rest.
SMILES,Diaph act CS,L major viab,Diaph inh CS,Redox H2O2 prof,PfG6PD inh,G6PDH counter
N#Cc1ccc(COc2cccnc2[N+](=O)[O-])cc1,x,x,x,x,-5,x
COc1ccc2oc(C(=O)OCC(=O)N(C)CC(=O)Nc3ccc(C)cc3)c(C)c2c1,x,x,x,x,-19,x
COc1ccc(NC(=O)COC(=O)c2c3c(nc4ccccc24)CCCC3)cc1,1,94*,-1,-7,1,5
CC(C)n1cc2c(N)ncnc2n1,x,x,x,x,0,x
COc1ccc(Cn2c(C3CC3)nc3ccc(NC(C)=O)cc3c2=O)cc1,1,11,-2,1,-3,5
COc1ccc(C(NC(=O)C(C)C)c2c(O)ccc3ccccc23)cc1OC (stereo not given),0.8,99*,20,0,-3,-12
COc1ccc(C(=O)Nc2ccccc2C(=O)O)cc1Cl,0.9,67*,13,0,45,-16
Fc1ccc(CNC(=S)Nc2ccc(OC(F)F)cc2)cc1,1,63*,0,0,3,8
CN1CCN(C2Cc3ccccc3Sc3ccc(Cl)cc32)CC1 (stereo not given),x,x,x,x,8,x
O=C1CC(N2CCN(c3nc4ccccc4s3)CC2)C(=O)N1Cc1cccs1 (stereo not given),0.9,38,13,2,7,-1
Cc1cc2c(cc(C(=O)NCCCN3CCOCC3)n2Cc2ccc(Cl)cc2)o1,1,99*,0,0,14,-16
CC(C)SC1=NC(C)(C)C=C(/C=C/c2ccc(Cl)cc2Cl)N1,0.8,95*,17,0,23,5
CC(=O)Oc1cc2c(C(=O)NCCCN3CCOCC3)c(C)oc2c2ccccc12,0.9,52*,8,2,26,47
Cc1cc(C(=O)N/N=C/c2cc(Br)cc(Br)c2OC(=O)c2ccccc2)n[nH]1,1,81*,-2,1,x,0
Cc1ccc2c(C)nc(N/C(N)=N/S(=O)(=O)c3ccc([N+](=O)[O-])cc3)nc2c1,0.9,88*,9,1,4,8
O=S(=O)(NCC(c1cccnc1)N1CCN(c2ccc(F)cc2)CC1)c1ccccc1 (stereo not given),x,92*,x,1,13,x
O=C(CSc1nc2c(cnn2-c2ccc(F)cc2)c(=O)[nH]1)N1CCCc2ccccc21,0.4,3,63*,-3,-41,0
CCOC(=O)c1ccc(NC(=S)N2CCN(CCN=CC3=C(O)CC(c4ccccc4)CC3=O)CC2)cc1 (stereo not given),x,x,x,x,19,x
O=C1C(Cl)=C(NC2CCCCC2)C(=O)N1Cc1ccccc1,1,-7,-2,0,3,2
CCN1/C(=C\c2ccc3cc(C)ccc3[n+]2CC)Sc2cc(C)c(C)cc21,1.1,100*,-8,0,37,-7
N=C1/C(=C\c2ccc(SCc3ccco3)o2)C(=O)N=C2SC=NN12,0.5,11,54*,-1,17,10
COCCCNC(=O)C1CCN(C(=O)c2cc3sccc3n2Cc2ccc(F)cc2)CC1,0.9,14,15,2,7,8
O=C(NCN1C(=O)C2C3C=CC(C3)C2C1=O)Nc1nccs1 (stereo not given),1,2,3,2,-14,5
Cc1cc(C)cc(Cn2ncc(Cl)c(Cl)c2=O)c1,0.9,19,13,0,1,-1
COC(=O)C/C=C/[C@@H](C)[C@@H](/C=N/OCC[C@@H]1C=C[C@H](OC(C)=O)[C@@H](COC(C)=O)O1)NS(=O)(=O)c1ccc(C)cc1,1,1,0,1,x,6
SMILES,Diaph act CS,L major viab,Diaph inh CS,Redox H2O2 prof,PfG6PD inh,G6PDH counter
COc1ccccc1C1CC(c2ccc(Br)cc2)=NN1C(=O)c1cccnc1 (stereo not given),0.9,51*,8,0,6,-16
COC(=O)/C(=C\c1ccc([N+](=O)[O-])o1)NC(=O)c1ccccc1,0.9,95*,14,0,-77,9
CC1CCCN(C(=O)COC(=O)c2cccc(NS(=O)(=O)c3ccccc3)c2)C1 (stereo not given),x,x,x,x,-5,x
COc1ccc(NS(=O)(=O)c2ccc(C)c(NC(=O)c3ccc(C)c(S(=O)(=O)N4CCOCC4)c3)c2)cc1,0.5,-1,50*,0,15,8
CC1CCCc2sc3nc(N4CCN(CCO)CC4)n4ncnc4c3c21 (stereo not given),0.8,91*,20,2,-6,-1
O=C(Nc1nc(-c2nc3ccccc3s2)cs1)c1ccc(S(=O)(=O)N2CCOCC2)cc1,0.9,52*,11,2,3,2
FC(F)(F)c1cnc(Oc2ccccc2-c2nnco2)c(Cl)c1,0.9,-7,10,0,-10,-6
COc1cc(C=c2c3ccccc3n3c2cc(-c2ccccc2)[n+]3C)cc(OC)c1OC,x,x,x,x,14,x
COC(=O)[C@H](C)N(Cc1ccc(Cl)c(Cl)c1)S(=O)(=O)CCN1CCCC1,x,x,x,x,12,x
O=C(CNc1n[nH]c(=O)[nH]c1=O)N/N=C/C=C/c1ccccc1,x,x,x,x,8,x
O=C(C1CCN(C2CCN(C/C(Cl)=C/c3ccccc3)CC2)CC1)N1CCOCC1,0.9,97*,11,-2,3,9
Cc1c(C(=O)Nc2ccc(Cl)cc2)c2ccccn2c1CCc1ccncc1,1.1,15,-8,1,31,-13
Cc1cc(Cl)cc(Cl)c1OCCOCCN(C)C,1,65*,0,-1,-22,0
COc1ccc(C2=NNC(c3cccs3)=Nc3ccc(OC)cc32)cc1,0.8,10,23,1,-16,5
O=C(NCc1ccco1)c1ccc(N2CCCCC2)c([N+](=O)[O-])c1,0.8,63*,19,x,-5,4
CN(C)C(=O)CCC(=O)N1CCCC(C(=O)c2ccc3c4c(cccc24)CC3)C1 (stereo not given),0.8,6,23,-1,0,6
Cc1cccn2c(=O)c3cc(S(=O)(=O)c4ccccc4)c(=N)n(Cc4ccco4)c3nc12,x,31,x,0,-5,6
CCC(CC)C1C(C#N)=C(N)Oc2n[nH]c(C)c21 (stereo not given),0.9,99*,12,0,34,-6
NC(=O)c1ccc[n+](CC(=O)Nc2ccccc2C(=O)O)c1,x,x,x,x,-6,x
C/C(N)=C(/C#N)C(=O)CSc1nc2ccccc2c(=O)n1CCCOC(C)C,0.8,90*,18,0,9,1
CC[n+]1ccccc1/C=C/c1ccc(N(C)C)cc1,1.1,96*,-7,0,1,5
COc1ccccc1NS(=O)(=O)c1cccc(C(=O)N/N=C/c2cn(-c3ccccc3)nc2-c2ccccc2)c1,0.9,53*,6,0,10,1
CCCCCC(=O)Nc1cc(S(=O)(=O)N2CCOCC2)ccc1N1CCCCC1,x,x,x,x,19,x
O=C(c1ccc(Cl)cc1)N1CCN(c2ccc([N+](=O)[O-])c(NCc3cccnc3)c2)CC1,x,85*,x,-1,13,x

# From PubChem
